Experimental data published in ChEMBL document CHEMBL5724801, “EUbOPEN Chemogenomics Library - Multiplex” (2024).
Several values for one entry are separate records, joined by “and”; a condition that tells them apart may be missing. Equal values may be shown once.

Assays:
HEK-293T = assay: Multiplex assay against HEK293T; type: toxicity, cell-based; conditions: human
Outline: (§1)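 Phenotypes for tubulin, mitochondrial mass and membrane permeability are expressed as per cents of healthy-nucleus cells. Cells were stained live at seeding with Hoechst33342, BioTracker Green Microtubule Cytoskeleton Dye, MitoTracker Red and Annexin V Alexa Fluor 680, then imaged after compound addition on a CQ1 microscope at 37°C and 5% CO2. Machine-learning gating in CellPathfinder separated Hoechst high-intensity objects from normal cells, divided normal cells by nuclear state (healthy, pyknosed, fragmented) and divided pyknosed cells into mitotic or apoptotic.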

U2OS = assay: Multiplex assay against U2OS; type: toxicity, cell-based; conditions: human; outline: as §1
[1] = 24 h, 10 µM, compound concentration 10 uM
[2] = 48 h, 1 µM, compound concentration 1 uM
[3] = 48 h, 10 µM, compound concentration 10 uM
[4] = 12 h, 1 µM, compound concentration 1 uM
[5] = 12 h, 10 µM, compound concentration 10 uM
[6] = 24 h, 1 µM, compound concentration 1 uM

Compound: CC(C)(C)c1ccc(CSc2cnn(C(C)(C)C)c(=O)c2Cl)cc1 [PYRIDABEN]
- Population Apoptotic (%) (HEK-293T; [1]): 44% and 46%
- Population Fragmented Nuclei (%) (HEK-293T; [1]): 7% and 8%
- Population Healthy Nuclei (%) (HEK-293T; [1]): 79% and 70%
- Population Hoechst High Intensity Objects (%) (HEK-293T; [1]): 10% and 23%
- Population Membrane Permeable-Phenotype (%) (HEK-293T; [1]): 0%
- Population Mitochondria Different-Phenotype (%) (HEK-293T; [1]): 68% and 65%
- Population Mitotic Cells (%) (HEK-293T; [1]): 55% and 53%
- Population Normal (%) (HEK-293T; [1]): 89% and 76%
- Population Pyknosed Nuclei (%) (HEK-293T; [1]): 12% and 21%
- Population Tubulin-Different-Phenotype (%) (HEK-293T; [1]): 52% and 25%
- Total Cell Count (HEK-293T; [1]): 386 and 252
- Population Apoptotic (%) (HEK-293T; [2]): 19% and 30%
- Population Fragmented Nuclei (%) (HEK-293T; [2]): 11% and 9%
- Population Healthy Nuclei (%) (HEK-293T; [2]): 80% and 84%
- Population Hoechst High Intensity Objects (%) (HEK-293T; [2]): 5% and 4%
- Population Membrane Permeable-Phenotype (%) (HEK-293T; [2]): 0%
- Population Mitochondria Different-Phenotype (%) (HEK-293T; [2]): 25% and 21%
- Population Mitotic Cells (%) (HEK-293T; [2]): 80% and 69%
- Population Normal (%) (HEK-293T; [2]): 94% and 95%
- Population Pyknosed Nuclei (%) (HEK-293T; [2]): 7% and 6%
- Population Tubulin-Different-Phenotype (%) (HEK-293T; [2]): 14% and 13%
- Total Cell Count (HEK-293T; [2]): 585 and 522
- Population Apoptotic (%) (HEK-293T; [3]): 48% and 64%
- Population Fragmented Nuclei (%) (HEK-293T; [3]): 8% and 13%
- Population Healthy Nuclei (%) (HEK-293T; [3]): 79% and 71%
- Population Hoechst High Intensity Objects (%) (HEK-293T; [3]): 11% and 14%
- Population Membrane Permeable-Phenotype (%) (HEK-293T; [3]): 0%
- Population Mitochondria Different-Phenotype (%) (HEK-293T; [3]): 59% and 48%
- Population Mitotic Cells (%) (HEK-293T; [3]): 51% and 35%
- Population Normal (%) (HEK-293T; [3]): 88% and 85%
- Population Pyknosed Nuclei (%) (HEK-293T; [3]): 12% and 14%
- Population Tubulin-Different-Phenotype (%) (HEK-293T; [3]): 43% and 28%
- Total Cell Count (HEK-293T; [3]): 424 and 290
- Population Apoptotic (%) (U2OS; [4]): 79% and 63%
- Population Fragmented Nuclei (%) (U2OS; [4]): 28% and 11%
- Population Healthy Nuclei (%) (U2OS; [4]): 61% and 81%
- Population Hoechst High Intensity Objects (%) (U2OS; [4]): 3% and 0%
- Population Membrane Permeable-Phenotype (%) (U2OS; [4]): 3% and 4%
- Population Mitochondria Different-Phenotype (%) (U2OS; [4]): 1%
- Population Mitotic Cells (%) (U2OS; [4]): 20% and 36%
- Population Normal (%) (U2OS; [4]): 97% and 99%
- Population Pyknosed Nuclei (%) (U2OS; [4]): 9% and 7%
- Population Tubulin-Different-Phenotype (%) (U2OS; [4]): 2% and 3%
- Total Cell Count (U2OS; [4]): 267 and 152
- Population Apoptotic (%) (U2OS; [5]): 83% and 87%
- Population Fragmented Nuclei (%) (U2OS; [5]): 28% and 15%
- Population Healthy Nuclei (%) (U2OS; [5]): 57% and 73%
- Population Hoechst High Intensity Objects (%) (U2OS; [5]): 1% and 0%
- Population Membrane Permeable-Phenotype (%) (U2OS; [5]): 5%
- Population Mitochondria Different-Phenotype (%) (U2OS; [5]): 5% and 2%
- Population Mitotic Cells (%) (U2OS; [5]): 16% and 12%
- Population Normal (%) (U2OS; [5]): 98% and 100%
- Population Pyknosed Nuclei (%) (U2OS; [5]): 14% and 11%
- Population Tubulin-Different-Phenotype (%) (U2OS; [5]): 3% and 2%
- Total Cell Count (U2OS; [5]): 209 and 141
- Population Apoptotic (%) (U2OS; [6]): 83% and 100%
- Population Fragmented Nuclei (%) (U2OS; [6]): 28% and 19%
- Population Healthy Nuclei (%) (U2OS; [6]): 58% and 75%
- Population Hoechst High Intensity Objects (%) (U2OS; [6]): 1% and 2%
- Population Membrane Permeable-Phenotype (%) (U2OS; [6]): 4% and 3%
- Population Mitochondria Different-Phenotype (%) (U2OS; [6]): 1%
- Population Mitotic Cells (%) (U2OS; [6]): 16% and 0%
- Population Normal (%) (U2OS; [6]): 98% and 97%
- Population Pyknosed Nuclei (%) (U2OS; [6]): 13% and 5%
- Population Tubulin-Different-Phenotype (%) (U2OS; [6]): 1%
- Total Cell Count (U2OS; [6]): 286 and 186
- Population Apoptotic (%) (U2OS; [1]): 80%
- Population Fragmented Nuclei (%) (U2OS; [1]): 22% and 19%
- Population Healthy Nuclei (%) (U2OS; [1]): 61% and 68%
- Population Hoechst High Intensity Objects (%) (U2OS; [1]): 2% and 1%
- Population Membrane Permeable-Phenotype (%) (U2OS; [1]): 8% and 6%
- Population Mitochondria Different-Phenotype (%) (U2OS; [1]): 3% and 1%
- Population Mitotic Cells (%) (U2OS; [1]): 19% and 20%
- Population Normal (%) (U2OS; [1]): 97% and 98%
- Population Pyknosed Nuclei (%) (U2OS; [1]): 15% and 12%
- Population Tubulin-Different-Phenotype (%) (U2OS; [1]): 6% and 2%
- Total Cell Count (U2OS; [1]): 234 and 167
- Population Apoptotic (%) (U2OS; [2]): 76% and 84%
- Population Fragmented Nuclei (%) (U2OS; [2]): 26% and 19%
- Population Healthy Nuclei (%) (U2OS; [2]): 63% and 70%
- Population Hoechst High Intensity Objects (%) (U2OS; [2]): 3% and 6%
- Population Membrane Permeable-Phenotype (%) (U2OS; [2]): 6% and 5%
- Population Mitochondria Different-Phenotype (%) (U2OS; [2]): 3%
- Population Mitotic Cells (%) (U2OS; [2]): 23% and 15%
- Population Normal (%) (U2OS; [2]): 96% and 93%
- Population Pyknosed Nuclei (%) (U2OS; [2]): 9%
- Population Tubulin-Different-Phenotype (%) (U2OS; [2]): 3% and 2%
- Total Cell Count (U2OS; [2]): 361 and 212
- Population Apoptotic (%) (U2OS; [3]): 90% and 95%
- Population Fragmented Nuclei (%) (U2OS; [3]): 20% and 16%
- Population Healthy Nuclei (%) (U2OS; [3]): 64% and 70%
- Population Hoechst High Intensity Objects (%) (U2OS; [3]): 4% and 3%
- Population Membrane Permeable-Phenotype (%) (U2OS; [3]): 9% and 5%
- Population Mitochondria Different-Phenotype (%) (U2OS; [3]): 4% and 6%
- Population Mitotic Cells (%) (U2OS; [3]): 10% and 4%
- Population Normal (%) (U2OS; [3]): 95% and 96%
- Population Pyknosed Nuclei (%) (U2OS; [3]): 14% and 13%
- Population Tubulin-Different-Phenotype (%) (U2OS; [3]): 6% and 4%
- Total Cell Count (U2OS; [3]): 280 and 191
